Compound activity from PubChem BioAssay.
The list is not random: actives were taken first. Their share in the collection is about 2.3%.
CSN deneddyl inh: inhibitors of human CSN-mediated cullin deneddylation. Purified CSN, SCF-Nedd8-OG deneddylation, fluorescence polarization. inhibition, % at 12.5 µM. actives 0.38% (n = 360,000). AID 651999;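 active means pattern-corrected inhibition above about 35%, with an unprinted fluorescence ratio check between 0.5 and 1.5, limit read from the data, passing the limit was not always enough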;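 further: 0% = enzyme with substrate and 100% = substrate without enzyme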
Target sequence (Q92905 whole entry, looked up, one chain of several): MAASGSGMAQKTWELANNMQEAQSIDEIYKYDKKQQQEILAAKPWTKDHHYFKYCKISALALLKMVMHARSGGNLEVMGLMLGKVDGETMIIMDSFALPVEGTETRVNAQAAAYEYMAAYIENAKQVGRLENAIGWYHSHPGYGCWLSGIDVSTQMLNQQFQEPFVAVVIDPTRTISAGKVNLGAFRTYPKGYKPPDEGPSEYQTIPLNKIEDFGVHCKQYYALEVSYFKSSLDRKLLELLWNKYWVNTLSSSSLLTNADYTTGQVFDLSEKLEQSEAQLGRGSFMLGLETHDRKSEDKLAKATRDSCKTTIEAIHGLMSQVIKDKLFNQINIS
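test system = HEK293T-derived human Csn5 enzyme | amount = 0.24 nM Csn5 enzyme, final concentration | medium = Tris/NaCl/DTT buffer, pH 7.5 | schedule = 90 min reaction at room temperature | signal = FP | evaluation = inhibition of Csn5 cleavage, % | compound dosing = single dose of 12.5 µM compound with 0.25% DMSO | probe or stimulus = 10 nM SCFSkp2-Nedd8OG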
Myeloid diff 2: myeloid differentiation induction; actives 1% (n = 360,000); AID 624256; calls only at 10 µM; ER-HoxA9 myeloid progenitors, lysozyme-GFP differentiation, flow cytometry;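 active means normalized GFP-positive differentiation at or above the plate's own cutoff, the solvent-only control mean plus 3 SD; inconclusive means no clear call, values can overlap the other calls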;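 further: cells exposed to compound for four days before flow analysis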
HNF4A DNA FP: change in binding of human HNF4 alpha to DNA; P41235; AID 1224865; HNF4a-FITC DNA binding, fluorescence polarization, 1 h; activity change, % at 10 µM; actives 0.3% (n = 360,000); in the data active means activity change above about 30%, passing the limit was not always enough
TPT1 inh: blocks Candida albicans tRNA 2'-phosphotransferase. recombinant caTPT1, FP RNA substrate dephosphorylation. actives 0.81% (n = 300,000). inhibition, % at 5 µM;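 active means inhibition above the mean of all tested compounds plus 3 SD, set per screening campaign, cut at about 24% in these data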;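 further: plate controls were DMSO alone for no effect and ferristatin control at 100 nM for full effect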
Rpn11 inh: blocks the human proteasome subunit Rpn11. inhibition, % at 20 µM. actives 0.59% (n = 360,000). AID 588493. human 26S proteasome, Ub4-pepOG fluorescence polarization; 20S core pre-blocked with epoxomicin;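 active means inhibition at 20 µM, scaled to each plate's controls, above about 33%, limit read from the data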
TPT1 inh confirm: confirmation of Candida albicans TPT1 inhibitors | shares compounds with TPT1 inh | recombinant caTPT1, fluorescence polarization, RNase T1 coupled | inhibition, % at 5 µM | actives 74% (n = 2,400);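 active means inhibition above the primary screen limit, the mean inhibition of all tested compounds plus 3 SD, cut at about 25% in these data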
RNase T1 counter: counter-screen for TPT1 inhibitors: inhibitors of Aspergillus oryzae RNase T1; shares compounds with TPT1 inh; RNase T1 cleavage, fluorescence polarization, 1536-well; inhibition, % at 5 µM; actives 83% (n = 2,400);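 active means inhibition above the solvent-only control well mean plus 3 SD, limit set per screening run, cut at about 23% in these data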;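 further: plate controls were DMSO wells with enzyme for no effect and wells without RNase T1 for full effect; inhibitors block cleavage so intact labeled substrate keeps polarization high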
Numbers without * were called inactive; i = inactive; u = inconclusive; x = no result given; + = active, no number.

SMILES	CSN deneddyl inh	Myeloid diff 2	HNF4A DNA FP	TPT1 inh	Rpn11 inh	TPT1 inh confirm	RNase T1 counter
O=C(CCN1C(=O)/C(=C/c2cccs2)SC1=S)Nc1ccccc1O	13	i	18	24*	28	25*	36*
N#C/C(=C\c1cc(O)c(O)c(O)c1)C(N)=O	14	i	2	33*	20	27*	36*
COc1ccccc1CNC(=O)COC(=O)c1ncc(Cl)c(Cl)c1Cl	6	i	0	2	6	x	x
CC(C)c1ccc(C2CC(=O)c3cnc(NC(=O)c4ccco4)nc3C2)cc1 (stereo unspecified)	7	i	12	-1	2	x	x
Cc1ccc(S(=O)(=O)N(C)c2ccc(C(=O)N(C)Cc3nc4ccccc4c(=O)[nH]3)cc2)cc1	5	i	-3	x	-13	x	x
CCOc1cnn(Cc2ccccc2)c(=O)c1SCc1ccccc1	1	i	3	0	4	x	x
Cc1sc(-n2c(C)cc(/C=C3\SC(=S)NC3=O)c2C)c(C#N)c1C	35	i	67*	45*	x	60*	75*
O=C(N/N=C/c1sc2ccccc2c1O)c1cccc2ccccc12	83	i	75*	136*	x	143*	134*
O=C(N/N=C/c1sc2ccccc2c1O)c1ccccc1	103	u	134	135*	x	135*	128*
O=C(C1=C(O)C(=O)N(CCN2CCOCC2)C1c1cccs1)c1cc2ccccc2o1 (stereo unspecified)	0	i	5	55*	17	7	14
Cc1ccsc1-c1nc(CN2CCCC2c2ccc(F)cc2)c(C)o1 (stereo unspecified)	14	i	5	14	2	x	x
O=C(O)c1ccccc1C(=O)NCCc1c(C(=O)O)[nH]c2ccc(F)cc12	-8	i	3	-2	0	x	x
CCCCCCCCN1C(=O)[C@H](CC(=O)N2CCN(C(=O)c3ccco3)CC2)C[C@@]2(C(=O)OC)CC(C)(C)CC=C12	-1	i	-3	x	x	x	x
O=C(NCCCc1ccccc1)c1ccc(CS(=O)Cc2ccc(Cl)cc2)o1 (stereo unspecified)	5	i	5	2	-4	x	x
Cc1ccc(/C=C/C(=O)c2ccccc2O)cc1	5	i	1	2	-5	x	x
COCCCn1c(O)c(/C=C2\N=C(C#N)C(=Nc3ccc(C)cc3)O2)sc1=S	20	i	110	79*	x	80*	85*
Cc1nnc(-c2cccc(Br)c2)c2cn(-c3cccc(Br)c3)nc12	-24	i	125	47*	x	79*	84*
CCOC(=O)c1ccc(-n2c(N)c(C(=O)NCC3CCCO3)sc2=S)cc1 (stereo unspecified)	-3	i	2	2	-7	x	x
COc1ccc(CCNc2nc(-c3ccc(F)cc3)c(CC(=O)O)s2)cc1OC	32	+	4	98*	31	15	23*
O=S(=O)(NCC[C@@H]1CC[C@H](NS(=O)(=O)c2cccc(F)c2)[C@@H](CO)O1)c1cccc(F)c1	3	i	6	x	x	x	x
O=C(Nc1ccc2c(c1)OCO2)C1Cc2c(-c3ccccc3Oc3ccccc3)ccnc2O1 (stereo unspecified)	0	i	-2	x	-2	x	x
Cc1[nH]c2ccccc2c1C(=O)CSC(=S)N(C)C1CCCCC1	3	i	-1	128*	-3	12	14
O=C(c1ccc(-c2ccc([N+](=O)[O-])cc2)o1)N1CCCC(C(F)(F)F)C1 (stereo unspecified)	-3	i	6	25*	5	13	19
CCOc1ccccc1NC(=O)C(OC(=O)c1ccccc1)c1ccccc1 (stereo unspecified)	-5	i	-5	4	2	x	x
O=C(NCCc1ccccc1)c1cnc2sccn2c1=O	1	i	2	33*	5	9	10
CCOC(=O)C1=C(c2ccccc2)N=c2s/c(=C\c3cc(OC)c(OC)c(OC)c3)c(=O)n2C1c1cccs1 (stereo unspecified)	-1	i	13	18	28	x	x
O=C(Nc1nccs1)c1ccc(N2C(=O)C3CCCCC3C2=O)cc1 (stereo unspecified)	5	i	-5	65*	5	5	11
COc1ccc2cc(C(=O)N/N=C/c3sc4ccccc4c3O)ccc2c1	66	i	133	136*	x	135*	126*
CC1=CC(=C2C(=O)c3ccccc3C2=O)C=C(C)O1	-10	i	2	0	4	x	x
